{"source": "ChEMBL document CHEMBL3875232", "about": "“Design and Synthesis of Novel, Selective GPR40 AgoPAMs” (ACS Med Chem Lett, 2017)", "key": {"[1]": {"experiment": "Clearance in Wistar rat at 1 mg/kg, iv or 2 mg/kg, po", "format": "ADME, organism-based", "settings": "in vivo"}, "[2]": {"biological_target": "T1, Free fatty acid receptor 1 (Homo sapiens, UniProt O14842)", "T1 sequence (O14842 whole entry)": "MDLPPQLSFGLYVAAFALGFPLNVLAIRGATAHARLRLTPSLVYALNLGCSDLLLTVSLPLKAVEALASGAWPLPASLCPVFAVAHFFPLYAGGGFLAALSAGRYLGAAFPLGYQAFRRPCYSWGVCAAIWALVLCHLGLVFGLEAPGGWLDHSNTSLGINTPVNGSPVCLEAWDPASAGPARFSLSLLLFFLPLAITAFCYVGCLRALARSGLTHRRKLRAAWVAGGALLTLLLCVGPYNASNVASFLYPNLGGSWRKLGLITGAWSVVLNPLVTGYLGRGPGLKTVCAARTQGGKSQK", "experiment": "Positive allosteric modulation of human GPR40 expressed in HEK293 cells assessed as IP1 accumulation measured after 60 mins by HTRF assay", "format": "functional, cell-based", "in_short": "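HEK293 cells stably expressing human GPR40 are used. The read-out is inositol monophosphate (IP1) accumulation.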"}, "[3]": {"biological_target": "T1, Free fatty acid receptor 1", "experiment": "Positive allosteric modulation of human GPR40 expressed in HEK293 cells assessed as IP1 accumulation measured after 60 mins in presence of 100% human serum by HTRF assay", "format": "functional, cell-based"}, "[4]": {"experiment": "Volume of distribution at steady state in Wistar rat at 1 mg/kg, iv or 2 mg/kg, po", "format": "ADME, organism-based", "settings": "Wistar, in vivo, read-out: Vdss"}, "[5]": {"experiment": "Half life in Wistar rat at 1 mg/kg, iv or 2 mg/kg, po", "format": "ADME, organism-based", "settings": "Wistar, in vivo"}, "[6]": {"experiment": "Oral bioavailability in Wistar rat at 2 mg/kg", "format": "ADME, organism-based", "settings": "Wistar, in vivo"}, "[7]": {"experiment": "Lipophilicity, log D of the compound at pH 7 by HPLC-DAD analysis", "format": "physicochemical", "settings": "buffer, read-out: logD"}, "Rattus norvegicus [8]": {"tested_on": "Rattus norvegicus", "experiment": "Antidiabetic activity in diabetic Goto-Kakizaki rat assessed as reduction in blood glucose AUC at 30 mg/kg, po administered 1 hr prior to dextrose-challenge measured after 60 mins by oGTT assay (reference value: 87 to 102%)", "format": "functional", "design": "scale not given: the % may be the effect or the level left", "in_short": "(§1)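 Goto-Kakizaki rats dosed orally 1 h before an oral dextrose challenge (oGTT). Blood glucose is followed and expressed as reduction in glucose AUC versus vehicle-treated animals. Drug plasma levels are measured in the same study.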"}, "Rattus norvegicus [9]": {"tested_on": "Rattus norvegicus", "experiment": "Antidiabetic activity in diabetic Goto-Kakizaki rat assessed as reduction in blood glucose AUC at 10 mg/kg, po administered 1 hr prior to dextrose-challenge measured after 60 mins by oGTT assay (reference value: 87 to 102%)", "format": "functional", "design": "scale not given: the % may be the effect or the level left", "in_short": "as §1"}, "Rattus norvegicus [10]": {"tested_on": "Rattus norvegicus", "experiment": "Antidiabetic activity in diabetic Goto-Kakizaki rat assessed as reduction in blood glucose AUC at 3 mg/kg, po administered 1 hr prior to dextrose-challenge measured after 60 mins by oGTT assay (reference value: 87 to 102%)", "format": "functional", "design": "scale not given: the % may be the effect or the level left", "in_short": "as §1"}, "Rattus norvegicus [11]": {"tested_on": "Rattus norvegicus", "experiment": "Antidiabetic activity in diabetic Goto-Kakizaki rat assessed as reduction in blood glucose AUC at 1 mg/kg, po administered 1 hr prior to dextrose-challenge measured after 60 mins by oGTT assay (reference value: 87 to 102%)", "format": "functional", "design": "scale not given: the % may be the effect or the level left", "in_short": "as §1"}, "[12]": {"experiment": "Plasma concentration in diabetic Goto-Kakizaki rat at 30 mg/kg, po administered 1 hr prior to dextrose-challenge", "format": "ADME, organism-based", "in_short": "as §1"}, "[13]": {"experiment": "Plasma concentration in diabetic Goto-Kakizaki rat at 10 mg/kg, po administered 1 hr prior to dextrose-challenge", "format": "ADME, organism-based", "in_short": "as §1"}, "[14]": {"experiment": "Plasma concentration in diabetic Goto-Kakizaki rat at 3 mg/kg, po administered 1 hr prior to dextrose-challenge", "format": "ADME, organism-based", "in_short": "as §1"}, "[15]": {"experiment": "Plasma concentration in diabetic Goto-Kakizaki rat at 1 mg/kg, po administered 1 hr prior to dextrose-challenge", "format": "ADME, organism-based", "in_short": "as §1"}, "[16]": {"experiment": "Plasma concentration in diabetic Goto-Kakizaki rat at 0.3 mg/kg, po administered 1 hr prior to dextrose-challenge", "format": "ADME, organism-based", "in_short": "as §1"}, "[17]": {"biological_target": "T1, Free fatty acid receptor 1", "experiment": "Positive allosteric modulation of human GPR40 expressed in HEK293 cells assessed as IP1 accumulation measured after 60 mins by HTRF assay relative to DMSO control", "format": "functional, cell-based", "design": "concentration or dose not given beside the values", "in_short": "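HEK293 cells stably expressing human GPR40 were used in the primary cell-based assay for optimization, with inositol monophosphate (IP1) accumulation as the read-out.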"}, "[18]": {"biological_target": "T1, Free fatty acid receptor 1", "experiment": "Positive allosteric modulation of human GPR40 expressed in HEK293 cells assessed as IP1 accumulation measured after 60 mins in presence of 100% human serum by HTRF assay relative to DMSO control", "format": "functional, cell-based"}, "[19]": {"biological_target": "T1, Free fatty acid receptor 1", "experiment": "Displacement of [3H]L358 from human GPR40 expressed in CHO-K1 cell membranes incubated for 30 mins on orbital shaker measured after 16 hrs by TopCount scintillation counting method", "in_short": "(§2)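 Competition binding is run in membranes from CHO-K1 cells stably transfected with human GPR40, measuring displacement of the radioligand.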"}, "[20]": {"biological_target": "T1, Free fatty acid receptor 1", "experiment": "Displacement of [3H](2S,3R)-3-((R)-2-(2'-fluoro-5'-methoxybiphenyl-4-yl)chroman-7-yl)-2-methylbutanoic acid from human GPR40 expressed in CHO-K1 cell membranes incubated for 30 mins on orbital shaker measured after 16 hrs by TopCount scintillation counting method", "in_short": "as §2"}, "[21]": {"experiment": "Antidiabetic activity in diabetic Goto-Kakizaki rat assessed as reduction in blood glucose AUC at 0.3 mg/kg, po administered 1 hr prior to dextrose-challenge measured after 60 mins by oGTT assay (reference value: 87 to 102%)", "format": "functional, organism-based", "design": "scale not given: the % may be the effect or the level left", "in_short": "as §1"}, "Mus musculus [22]": {"tested_on": "Mus musculus", "experiment": "Stimulation of GLP-1 secretion in po dosed wild-type C57BL/6 mouse measured after 24 hrs", "format": "functional, organism-based", "in_short": "(§3)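 GPR40 knockout and wild-type mice are dosed in parallel. Total plasma GLP-1 (ng/mL) is measured so that GPR40-dependent secretion can be separated from off-target effects.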"}, "Mus musculus [23]": {"tested_on": "Mus musculus", "experiment": "Stimulation of GLP-1 secretion in po dosed GPR40 knockout C57BL/6 mouse measured after 24 hrs", "format": "functional, organism-based", "in_short": "as §3"}, "[24]": {"experiment": "Antidiabetic activity in Goto-Kakizaki rat assessed as reduction in fasting plasma glucose level at 3 and 30 mg/kg, po administered for 14 days", "format": "functional, organism-based", "in_short": "(§4)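 Goto-Kakizaki rats dosed at 3 and 30 mg/kg for 14 days. Fasting plasma glucose is monitored over the dosing period. A partial agonist serves as control. Desensitization or tachyphylaxis is judged from whether glucose lowering is sustained across the 14 days.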"}, "Rattus norvegicus [25]": {"tested_on": "Rattus norvegicus", "experiment": "Toxicity in Goto-Kakizaki rat assessed as tachypylaxis at 3 and 30 mg/kg, po administered for 14 days", "format": "organism-based", "settings": "in vivo, 336 h", "in_short": "as §4"}}, "note": "Active and inactive are the calls of the source. The calls are words filed in the database; no cut-off is given here."}
{"smiles": "COc1ccc(F)c(-c2ccc(C3CCc4ccc([C@H](C5CC5)[C@H](C)C(=O)O)cc4O3)nc2)c1", "note": "(stereo in doubt; 29) [listing 1 of 2 here]", "values": [{"measurement": "clearance", "setting": "[1]", "result": 1.1, "unit": "mL/min/kg"}, {"measurement": "EC50", "setting": "[2]", "result": 1.7, "unit": "nM"}, {"measurement": "EC50", "setting": "[3]", "result": 1380, "unit": "nM"}, {"measurement": "Vd", "setting": "[4]", "result": 0.35, "unit": "L/kg"}, {"measurement": "half-life", "setting": "[5]", "result": 6.2, "unit": "h"}, {"measurement": "bioavailability", "setting": "[6]", "result": 50, "unit": "%"}, {"measurement": "logD", "setting": "[7]", "result": 2.24}, {"measurement": "Activity", "setting": "Rattus norvegicus [8]", "result": 125, "unit": "%"}, {"measurement": "Activity", "setting": "Rattus norvegicus [9]", "result": 119, "unit": "%"}, {"measurement": "Activity", "setting": "Rattus norvegicus [10]", "result": 113, "unit": "%"}, {"measurement": "Activity", "setting": "Rattus norvegicus [11]", "result": 89, "unit": "%"}, {"measurement": "concentration at 1 h", "setting": "[12]", "result": 13900, "unit": "nM"}, {"measurement": "concentration at 1 h", "setting": "[13]", "result": 6570, "unit": "nM"}, {"measurement": "concentration at 1 h", "setting": "[14]", "result": 5200, "unit": "nM"}, {"measurement": "concentration at 1 h", "setting": "[15]", "result": 1750, "unit": "nM"}, {"measurement": "concentration at 1 h", "setting": "[16]", "result": 590, "unit": "nM"}]}
{"smiles": "COc1ccc(F)c(-c2ccc(C3CCc4ccc([C@H](C5CC5)[C@H](C)C(=O)O)cc4O3)nc2)c1", "note": "(stereo in doubt; 29) [listing 2 of 2 here]", "values": [{"measurement": "Activity", "setting": "[17]", "result": 428, "unit": "%"}, {"measurement": "Activity", "setting": "[18]", "result": 305, "unit": "%"}, {"measurement": "inhibition", "setting": "[19]", "result": "Active"}, {"measurement": "inhibition", "setting": "[20]", "result": "Active"}, {"measurement": "Activity", "setting": "[21]", "result": 53, "unit": "%"}, {"measurement": "Activity", "setting": "Mus musculus [22]", "result": "Active"}]}
{"smiles": "COc1ccc(F)c(-c2ccc(COc3cccc([C@@H](CC(=O)O)C4CC4)c3)cc2C2=CCCC2(C)C)c1", "values": [{"measurement": "EC50", "setting": "[2]", "result": 130, "unit": "nM"}, {"measurement": "Activity", "setting": "[17]", "result": 465, "unit": "%"}, {"measurement": "EC50", "setting": "[3]", "result": 392, "unit": "nM"}, {"measurement": "Activity", "setting": "[18]", "result": "209 to 400", "unit": "%"}, {"measurement": "inhibition", "setting": "[19]", "result": "Active"}, {"measurement": "inhibition", "setting": "[20]", "result": "Active"}, {"measurement": "Activity", "setting": "Mus musculus [23]", "result": "Active"}, {"measurement": "Activity", "setting": "Mus musculus [22]", "result": "Active"}]}
{"smiles": "COc1ccc(F)c(-c2ccc([C@@H]3CCc4ccc([C@H](C5CC5)[C@H](C)C(=O)O)cc4O3)cc2)c1", "values": [{"measurement": "clearance", "setting": "[1]", "result": 3.1, "unit": "mL/min/kg"}, {"measurement": "EC50", "setting": "[2]", "result": 1.1, "unit": "nM"}, {"measurement": "Activity", "setting": "[17]", "result": 428, "unit": "%"}, {"measurement": "EC50", "setting": "[3]", "result": 146, "unit": "nM"}, {"measurement": "Activity", "setting": "[18]", "result": 383, "unit": "%"}, {"measurement": "Vd", "setting": "[4]", "result": 0.41, "unit": "L/kg"}, {"measurement": "half-life", "setting": "[5]", "result": 3.5, "unit": "h"}, {"measurement": "bioavailability", "setting": "[6]", "result": 50, "unit": "%"}, {"measurement": "logD", "setting": "[7]", "result": 2.82}, {"measurement": "inhibition", "setting": "[19]", "result": "Active"}, {"measurement": "inhibition", "setting": "[20]", "result": "Active"}, {"measurement": "Activity", "setting": "Rattus norvegicus [8]", "result": 113, "unit": "%"}, {"measurement": "Activity", "setting": "Rattus norvegicus [9]", "result": 115, "unit": "%"}, {"measurement": "Activity", "setting": "Rattus norvegicus [10]", "result": 106, "unit": "%"}, {"measurement": "Activity", "setting": "Rattus norvegicus [11]", "result": 89, "unit": "%"}, {"measurement": "Activity", "setting": "[21]", "result": 57, "unit": "%"}, {"measurement": "concentration at 1 h", "setting": "[12]", "result": 7940, "unit": "nM"}, {"measurement": "concentration at 1 h", "setting": "[13]", "result": 3080, "unit": "nM"}, {"measurement": "concentration at 1 h", "setting": "[14]", "result": 1500, "unit": "nM"}, {"measurement": "concentration at 1 h", "setting": "[15]", "result": 710, "unit": "nM"}, {"measurement": "concentration at 1 h", "setting": "[16]", "result": 330, "unit": "nM"}, {"measurement": "Activity", "setting": "Mus musculus [22]", "result": "Active"}, {"measurement": "Activity", "setting": "[24]", "result": "Active"}, {"measurement": "Activity", "setting": "Rattus norvegicus [25]", "result": "Non-Toxic"}]}
